Measurements: ChEMBL document CHEMBL5724801, “EUbOPEN Chemogenomics Library - Multiplex” (2024)
Where “and” joins values, the source holds several entries; their conditions need not be identical. Equal entries are not always repeated.

Test system: Fibroblast
Test: Multiplex assay against human fibroblast
Assay type: toxicity, cell-based
Method in brief: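 Imaging took place on a CQ1 microscope at 37°C and 5% CO2 once compound had been added to live cells stained at seeding with Hoechst33342, BioTracker Green Microtubule Cytoskeleton Dye, MitoTracker Red and Annexin V Alexa Fluor 680. CellPathfinder machine-learning gating classed cells as Hoechst high-intensity objects or normal cells, classed normal cells as having healthy, pyknosed or fragmented nuclei, and classed pyknosed cells as mitotic or apoptotic. Tubulin, mitochondrial-mass and membrane-permeability phenotypes are per cents of the healthy-nucleus cells.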

[1] = 12 h, 1 µM, compound concentration 1 uM
[2] = 12 h, 10 µM, compound concentration 10 uM
[3] = 24 h, 1 µM, compound concentration 1 uM
[4] = 24 h, 10 µM, compound concentration 10 uM
[5] = 48 h, 1 µM, compound concentration 1 uM
[6] = 48 h, 10 µM, compound concentration 10 uM

CCn1cnc2c(-c3ccc(F)c(-c4ccc(S(=O)(=O)CC)cc4OC)c3)cnnc21 [DARIGABAT]
Population Apoptotic (%) [1]: 6.38% and 17.39% | Population Fragmented Nuclei (%) [1]: 14.08% and 9% | Population Healthy Nuclei (%) [1]: 52.82% and 80.09% | Population Hoechst High Intensity Objects (%) [1]: 0% | Population Membrane Permeable-Phenotype (%) [1]: 4% and 1.78% | Population Mitochondria Different-Phenotype (%) [1]: 14.67% and 11.24% | Population Mitotic Cells (%) [1]: 93.62% and 82.61% | Population Normal (%) [1]: 100% | Population Tubulin-Different-Phenotype (%) [1]: 21.33% and 23.08% | Total Cell Count [1]: 142 and 211 | Population Apoptotic (%) [2]: 12.5% and 19.64% | Population Healthy Nuclei (%) [2]: 48.7% and 72.25% | Population Hoechst High Intensity Objects (%) [2]: 0% | Population Membrane Permeable-Phenotype (%) [2]: 13.33% and 8.61% | Population Mitochondria Different-Phenotype (%) [2]: 14.67% and 16.56% | Population Mitotic Cells (%) [2]: 87.5% and 80.36% | Population Normal (%) [2]: 100% | Population Tubulin-Different-Phenotype (%) [2]: 54.67% and 72.85% | Total Cell Count [2]: 154 and 209 | Population Apoptotic (%) [3]: 11.11% and 23.08% | Population Fragmented Nuclei (%) [3]: 13.37% and 6.44% | Population Healthy Nuclei (%) [3]: 60.47% and 87.13% | Population Hoechst High Intensity Objects (%) [3]: 0% | Population Membrane Permeable-Phenotype (%) [3]: 0.96% and 3.41% | Population Mitochondria Different-Phenotype (%) [3]: 9.62% and 6.82% | Population Mitotic Cells (%) [3]: 88.89% and 76.92% | Population Normal (%) [3]: 100% | Population Tubulin-Different-Phenotype (%) [3]: 19.23% and 19.89% | Total Cell Count [3]: 172 and 202 | Population Apoptotic (%) [4]: 23.08% and 22.22% | Population Healthy Nuclei (%) [4]: 57.56% and 78.38% | Population Hoechst High Intensity Objects (%) [4]: 0% | Population Membrane Permeable-Phenotype (%) [4]: 11.11% and 3.45% | Population Mitochondria Different-Phenotype (%) [4]: 14.14% and 19.54% | Population Mitotic Cells (%) [4]: 76.92% and 77.78% | Population Normal (%) [4]: 100% | Population Tubulin-Different-Phenotype (%) [4]: 52.53% and 70.69% | Total Cell Count [4]: 172 and 222 | Population Apoptotic (%) [5]: 28.57% and 56.25% | Population Fragmented Nuclei (%) [5]: 13.07% and 8% | Population Healthy Nuclei (%) [5]: 82.95% and 84% | Population Hoechst High Intensity Objects (%) [5]: 0% | Population Membrane Permeable-Phenotype (%) [5]: 1.37% and 1.79% | Population Mitochondria Different-Phenotype (%) [5]: 19.18% and 6.55% | Population Mitotic Cells (%) [5]: 71.43% and 43.75% | Population Normal (%) [5]: 100% | Total Cell Count [5]: 176 and 200 | Population Apoptotic (%) [6]: 34.62% and 60% | Population Healthy Nuclei (%) [6]: 68.28% and 85.52% | Population Hoechst High Intensity Objects (%) [6]: 0% | Population Membrane Permeable-Phenotype (%) [6]: 4.72% and 11.64% | Population Mitochondria Different-Phenotype (%) [6]: 15.75% and 8.99% | Population Mitotic Cells (%) [6]: 65.38% and 40% | Population Normal (%) [6]: 100% | Population Tubulin-Different-Phenotype (%) [6]: 34.65% and 64.55% | Total Cell Count [6]: 186 and 221

COc1ccc(Cl)cc1[C@]1(F)C(=O)Nc2cc(C(F)(F)F)ccc21 [FLINDOKALNER]
Population Apoptotic (%) [1]: 10.87% and 19.35% | Population Fragmented Nuclei (%) [1]: 9.6% and 5.91% | Population Healthy Nuclei (%) [1]: 64.41% and 80% | Population Hoechst High Intensity Objects (%) [1]: 0% | Population Membrane Permeable-Phenotype (%) [1]: 2.63% and 1.7% | Population Mitochondria Different-Phenotype (%) [1]: 7.02% and 9.09% | Population Mitotic Cells (%) [1]: 89.13% and 80.65% | Population Normal (%) [1]: 100% | Population Pyknosed Nuclei (%) [1]: 25.99% and 14.09% | Population Tubulin-Different-Phenotype (%) [1]: 10.53% and 15.34% | Total Cell Count [1]: 177 and 220 | Population Apoptotic (%) [2]: 10.2% and 11.76% | Population Fragmented Nuclei (%) [2]: 14.63% and 8.91% | Population Healthy Nuclei (%) [2]: 55.49% and 74.26% | Population Hoechst High Intensity Objects (%) [2]: 0% | Population Membrane Permeable-Phenotype (%) [2]: 5.49% and 4.67% | Population Mitochondria Different-Phenotype (%) [2]: 15.38% and 11.33% | Population Mitotic Cells (%) [2]: 89.8% and 88.24% | Population Normal (%) [2]: 100% | Population Pyknosed Nuclei (%) [2]: 29.88% and 16.83% | Population Tubulin-Different-Phenotype (%) [2]: 15.38% and 34.67% | Total Cell Count [2]: 164 and 202 | Population Apoptotic (%) [3]: 14.63% and 27.27% | Population Fragmented Nuclei (%) [3]: 10.29% and 4.91% | Population Healthy Nuclei (%) [3]: 69.61% and 85.27% | Population Hoechst High Intensity Objects (%) [3]: 0% | Population Membrane Permeable-Phenotype (%) [3]: 3.52% and 2.09% | Population Mitochondria Different-Phenotype (%) [3]: 5.63% and 5.76% | Population Mitotic Cells (%) [3]: 85.37% and 72.73% | Population Normal (%) [3]: 100% | Population Pyknosed Nuclei (%) [3]: 20.1% and 9.82% | Population Tubulin-Different-Phenotype (%) [3]: 19.72% and 10.99% | Total Cell Count [3]: 204 and 224 | Population Apoptotic (%) [4]: 4.65% and 14.29% | Population Fragmented Nuclei (%) [4]: 9.94% and 5.1% | Population Healthy Nuclei (%) [4]: 64.91% and 84.18% | Population Hoechst High Intensity Objects (%) [4]: 0% | Population Membrane Permeable-Phenotype (%) [4]: 3.6% and 3.03% | Population Mitochondria Different-Phenotype (%) [4]: 12.61% and 10.3% | Population Mitotic Cells (%) [4]: 95.35% and 85.71% | Population Normal (%) [4]: 100% | Population Pyknosed Nuclei (%) [4]: 25.15% and 10.71% | Population Tubulin-Different-Phenotype (%) [4]: 27.93% and 29.09% | Total Cell Count [4]: 171 and 196 | Population Apoptotic (%) [5]: 33.33% and 18.18% | Population Fragmented Nuclei (%) [5]: 9.22% and 7.42% | Population Healthy Nuclei (%) [5]: 83.87% and 87.77% | Population Hoechst High Intensity Objects (%) [5]: 0% | Population Membrane Permeable-Phenotype (%) [5]: 2.2% and 1% | Population Mitotic Cells (%) [5]: 66.67% and 81.82% | Population Normal (%) [5]: 100% | Population Pyknosed Nuclei (%) [5]: 6.91% and 4.8% | Population Tubulin-Different-Phenotype (%) [5]: 12.09% and 14.43% | Total Cell Count [5]: 217 and 229 | Population Apoptotic (%) [6]: 22.22% and 18.18% | Population Healthy Nuclei (%) [6]: 74.18% and 91.26% | Population Hoechst High Intensity Objects (%) [6]: 0% | Population Membrane Permeable-Phenotype (%) [6]: 2.96% and 5.32% | Population Mitochondria Different-Phenotype (%) [6]: 14.81% and 5.32% | Population Mitotic Cells (%) [6]: 77.78% and 81.82% | Population Normal (%) [6]: 100% | Population Pyknosed Nuclei (%) [6]: 9.89% and 5.34% | Population Tubulin-Different-Phenotype (%) [6]: 14.81% and 30.32% | Total Cell Count [6]: 182 and 206

Cc1ccc(F)cc1C(=O)Nc1ccc(C(=O)N2Cc3cccn3Cc3ccccc32)c(Cl)c1 [LIXIVAPTAN]
Population Apoptotic (%) [1]: 40% and 50% | Population Fragmented Nuclei (%) [1]: 11% and 30% | Population Healthy Nuclei (%) [1]: 73% and 47% | Population Hoechst High Intensity Objects (%) [1]: 5% and 3% | Population Membrane Permeable-Phenotype (%) [1]: 0% and 1% | Population Mitochondria Different-Phenotype (%) [1]: 3% and 9% | Population Mitotic Cells (%) [1]: 59% and 50% | Population Normal (%) [1]: 94% and 96% | Population Pyknosed Nuclei (%) [1]: 15% and 21% | Population Tubulin-Different-Phenotype (%) [1]: 28% and 38% | Total Cell Count [1]: 186 and 117 | Population Apoptotic (%) [2]: 34% and 31% | Population Fragmented Nuclei (%) [2]: 18% and 27% | Population Healthy Nuclei (%) [2]: 58% and 46% | Population Hoechst High Intensity Objects (%) [2]: 0% and 5% | Population Membrane Permeable-Phenotype (%) [2]: 2% and 6% | Population Mitochondria Different-Phenotype (%) [2]: 5% and 10% | Population Mitotic Cells (%) [2]: 65% and 68% | Population Normal (%) [2]: 99% and 94% | Population Pyknosed Nuclei (%) [2]: 23% and 25% | Population Tubulin-Different-Phenotype (%) [2]: 62% and 72% | Total Cell Count [2]: 137 and 179 | Population Apoptotic (%) [3]: 50% and 32% | Population Fragmented Nuclei (%) [3]: 12% and 33% | Population Healthy Nuclei (%) [3]: 73% and 43% | Population Hoechst High Intensity Objects (%) [3]: 1% and 3% | Population Membrane Permeable-Phenotype (%) [3]: 1% and 5% | Population Mitochondria Different-Phenotype (%) [3]: 0% and 5% | Population Mitotic Cells (%) [3]: 50% and 67% | Population Normal (%) [3]: 98% and 96% | Population Pyknosed Nuclei (%) [3]: 14% and 23% | Population Tubulin-Different-Phenotype (%) [3]: 33% and 52% | Total Cell Count [3]: 172 and 126 | Population Apoptotic (%) [4]: 25% and 51% | Population Fragmented Nuclei (%) [4]: 19% and 26% | Population Healthy Nuclei (%) [4]: 63% and 51% | Population Hoechst High Intensity Objects (%) [4]: 0% and 5% | Population Membrane Permeable-Phenotype (%) [4]: 2% and 11% | Population Mitochondria Different-Phenotype (%) [4]: 8% and 12% | Population Mitotic Cells (%) [4]: 75% and 48% | Population Normal (%) [4]: 99% and 94% | Population Pyknosed Nuclei (%) [4]: 17% and 22% | Population Tubulin-Different-Phenotype (%) [4]: 63% and 82% | Total Cell Count [4]: 142 and 174 | Population Apoptotic (%) [5]: 63% and 50% | Population Fragmented Nuclei (%) [5]: 18% and 37% | Population Healthy Nuclei (%) [5]: 68% and 40% | Population Hoechst High Intensity Objects (%) [5]: 8% and 0% | Population Membrane Permeable-Phenotype (%) [5]: 0% and 4% | Population Mitochondria Different-Phenotype (%) [5]: 3% and 11% | Population Mitotic Cells (%) [5]: 36% and 50% | Population Normal (%) [5]: 91% and 99% | Population Pyknosed Nuclei (%) [5]: 13% and 21% | Population Tubulin-Different-Phenotype (%) [5]: 28% and 53% | Total Cell Count [5]: 181 and 111 | Population Apoptotic (%) [6]: 70% and 73% | Population Fragmented Nuclei (%) [6]: 25% and 36% | Population Healthy Nuclei (%) [6]: 62% and 51% | Population Hoechst High Intensity Objects (%) [6]: 2% and 5% | Population Membrane Permeable-Phenotype (%) [6]: 0% and 6% | Population Mitochondria Different-Phenotype (%) [6]: 13% | Population Mitotic Cells (%) [6]: 29% and 26% | Population Normal (%) [6]: 97% and 94% | Population Pyknosed Nuclei (%) [6]: 11% | Population Tubulin-Different-Phenotype (%) [6]: 69% and 78% | Total Cell Count [6]: 149 and 170
